Measurements of several laboratories.
Lines come from different studies, so protocols differ. Converted amounts (≈) assume the structure as drawn.

Structure (SMILES) | target or system | assay | test system | setting | quantity | result
O=C1CCP(c2ccccc2)CC1 | HaCaT | cell growth or viability, MTT | – | 72 h | IC50 | 73.3 µM
CC[C@H](C)[C@@H]([C@@H](CC(=O)N1CCC[C@H]1[C@H](OC)[C@@H](C)C(=O)N[C@H](C)[C@@H](O)c1ccccc1)OC)N(C)C(=O)[C@@H](NC(=O)[C@@H](NC)C(C)C)C(C)C | Daudi | cell growth or viability, CCK-8 | – | – | IC50 | 0.00185 µM
COc1cnc(OC)n2nc(NS(=O)(=O)c3c(OCC(F)F)cccc3C(F)(F)F)nc12 | HaCaT | cell growth or viability, CCK-8 | – | 50 µM, 72 h | inhibition | 0.69%
C#Cc1ccc(C=NNC(=O)c2cc(Br)cc(Br)c2O)c(O)c1 | Cryptococcus neoformans | microbial growth, broth dilution | – | pH 7.4 | MIC80 | 0.03 mg/L (≈ 0.0685 µM)
S=P1(C2CCCCC2)CCCCC1 | HaCaT | cell growth or viability, MTT | – | 72 h | IC50 | > 100 µM
C#Cc1ccc(C=NNC(=O)c2ccc(COCCC)cc2)c(O)c1 | Cryptococcus neoformans | microbial growth, broth dilution | – | pH 7.4 | MIC80 | 0.015 mg/L (≈ 0.0446 µM)
CC[C@H](C)C[C@H](C)CCCCCCCCC(=O)N[C@H]1C[C@@H](O)[C@@H](NCCN)NC(=O)[C@@H]2[C@@H](O)CCN2C(=O)[C@H]([C@H](O)CCN)NC(=O)[C@H]([C@H](O)[C@@H](O)c2ccc(O)cc2)NC(=O)[C@@H]2C[C@@H](O)CN2C(=O)[C@H]([C@@H](C)O)NC1=O | Nakaseomyces glabratus | microbial growth, broth dilution | ATCC15126 | 48 h | MIC | 0.25 mg/L (≈ 0.229 µM)
C#Cc1ccc(C=NNC(=O)c2ccc(COCC)cc2)c(O)c1 | Cryptococcus neoformans | microbial growth, broth dilution | – | pH 7.4 | MIC80 | 0.015 mg/L (≈ 0.0465 µM)
S=P1(c2ccccc2)CCCCC1 | HaCaT | cell growth or viability, MTT | – | 72 h | IC50 | > 100 µM
CC[C@@]1(O)C(=O)OCc2c1cc1n(c2=O)Cc2cc3ccccc3nc2-1 | SNB-19 | cell growth or viability, SRB | – | 48 h | IC50 | 52.9 µM
C#Cc1cccc(O)c1C=NNC(=O)c1ccc(COC)cc1 | Cryptococcus neoformans | microbial growth, broth dilution | – | pH 7.4 | MIC80 | 0.06 mg/L (≈ 0.195 µM)
CC(=O)O[C@H]1C(=O)[C@@]2(C)[C@H]([C@H](OC(=O)c3ccccc3)[C@]3(O)C[C@H](OC(=O)[C@H](O)[C@@H](NC(=O)c4ccccc4)c4ccccc4)C(C)=C1C3(C)C)[C@]1(OC(C)=O)CO[C@@H]1C[C@@H]2O | HaCaT | cell growth or viability, CCK-8 | – | 12.5 µM, 72 h | inhibition | > 90%
N.N.[Cl][Pt][Cl] | Daudi | cell growth or viability, ATP luminescence | – | 72 h | IC50 | 0.86 µM
